ChEMBL document CHEMBL3792296, “Synthesis and antiproliferative activity of 9-benzylamino-6-chloro-2-methoxy-acridine derivatives as potent DNA-binding ligands and topoisomerase II inhibitors” (Eur J Med Chem, 2016)
Calls of active or inactive are those of the source. The rule behind the calls is not given here.

What was measured:
[1] = test system: A549; test: Induction of DNA damage in human A549 cells assessed as tail DNA at 5 uM after 24 hrs by propidium iodide staining based comet assay (reference value: 0.02%); format: cell-based
Procedure, shortened: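 Alkaline comet assay. About 10⁵ A549 cells per well incubated 12 h, then treated 24 h in serum-free medium against a DMSO control. Cells embedded in low-melting agarose, lysed 2 h, alkaline-unwound 0.5 h at 4 °C, electrophoresed at 300 mA for 25 min in the dark. Slides neutralized, PI-stained, 50 random cells scored for % tail DNA.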

[2] = test system: A549; test: Induction of apoptosis in human A549 cells assessed as increase in expression of cleaved caspase 3 at 1 to 2.5 uM after 48 hrs by Western blot analysis; format: functional, cell-based
Procedure, shortened: (§1)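 A549 cells grown to 80% confluency, treated with graded concentrations for 48 h, then lysed in Tris-HCl/NaCl/Triton X-100 buffer with protease inhibitors. 40 µg protein resolved on 12 or 15% SDS-PAGE and blotted to PVDF. Primary antibodies used at 1:1000 for 6-8 h, HRP anti-rabbit at 1:2000 for 2 h, ECL detection, β-actin as loading control.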

[3] = test system: A549; test: Induction of apoptosis in human A549 cells assessed as increase in expression of cleaved caspase 9 at 1 to 2.5 uM after 48 hrs by Western blot analysis; format: functional, cell-based; procedure, shortened: as §1
[4] = test system: A549; test: Induction of apoptosis in human A549 cells assessed as late apoptotic cells at 5 uM after 36 hrs by Annexin V-FITC/propidium iodide staining based FACS analysis (reference value: 0.29%); format: functional
Procedure, shortened: (§2)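 A549 cells seeded at 2 × 10⁵ per well, incubated overnight, then treated at 0, 5 or 10 µM. The legend gives 36 or 48 h; the methods section states 24 h. Annexin V-FITC/PI kit staining followed by flow cytometry. Early and late apoptotic cells expressed as cumulative percentage relative to control.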

[5] = test system: A549; test: Induction of apoptosis in human A549 cells assessed as late apoptotic cells at 10 uM after 48 hrs by Annexin V-FITC/propidium iodide staining based FACS analysis (reference value: 0.62%); format: functional; procedure, shortened: as §2
[6] = test system: A549; test: Induction of DNA damage in human A549 cells assessed as increase in gamma-H2AX expression at 1 to 2.5 uM after 48 hrs by Western blot analysis; format: cell-based; procedure, shortened: as §1
[7] = Antiproliferative activity against human HCT116 cells after 48 hrs by MTT assay; format: functional, cell-based; settings: HCT-116, 48 h
Procedure, shortened: (§3)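 MTT assay: cells seeded at 4-8 × 10³ per well, incubated overnight at 37 °C in 5% CO₂, then given fresh medium with graded compound concentrations or equal DMSO for 48 h. MTT (5 mg/mL solution) added for a further 4 h, formazan dissolved in DMSO, absorbance read at 490 nm. Six cancer cell lines tested.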

[8] = test system: A549; test: Induction of apoptosis in human A549 cells assessed as increase in expression of cleaved caspase 7 at 1 to 2.5 uM after 48 hrs by Western blot analysis; format: functional, cell-based; procedure, shortened: as §1
[9] = test system: MCF7; test: Antiproliferative activity against human MCF7 cells after 48 hrs by MTT assay; format: functional, cell-based; settings: MCF7, 48 h; procedure, shortened: as §3
[10] = test system: Calf thymus DNA; test: Binding affinity to calf thymus DNA assessed as hypochromicity change at 10 uM after 5 mins by UV-vis spectrophotometry relative to control; format: nucleic-acid assay; settings: Bos taurus
Procedure, shortened: (§4)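 ctDNA at 0-44 µM is added to compound at 10 µM final in Tris-HCl buffer (pH 7.4). UV-vis absorption spectra are recorded after 5 min standing. The binding constant K_b is taken from a plot of absorption data against DNA concentration.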

[11] = test system: A549; test: Cell cycle arrest in human A549 cells assessed as accumulation at S phase at 0.5 uM after 36 hrs by propidium iodide staining based flow cytometry (reference value: 30.73%); format: functional
[12] = test system: A549; test: Cell cycle arrest in human A549 cells assessed as accumulation at G0/G1 phase at 0.5 uM after 36 hrs by propidium iodide staining based flow cytometry (reference value: 61.65%); format: functional
[13] = test system: Calf thymus DNA; test: Binding affinity to calf thymus DNA after 5 mins by UV-vis spectrophotometry; format: nucleic-acid assay; settings: Bos taurus; procedure, shortened: as §4
[14] = test system: A549; test: Induction of apoptosis in human A549 cells assessed as early apoptotic cells at 5 uM after 36 hrs by Annexin V-FITC/propidium iodide staining based FACS analysis (reference value: 0.29%); format: functional; procedure, shortened: as §2
[15] = test system: A549; test: Cell cycle arrest in human A549 cells assessed as accumulation at G0/G1 phase at 5 uM after 36 hrs by propidium iodide staining based flow cytometry (reference value: 61.65%); format: functional
[16] = test system: A549; test: Cellular uptake in human A549 cells at 1 to 5 uM after 4 hrs by FACS analysis; format: ADME, cell-based; settings: a549, 4 h
Procedure, shortened: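 A549 cells treated with 1 or 5 µM for 4 h; 8 and 16 h also examined. Cells trypsinized, pelleted, resuspended in PBS and analysed at once by FACS. Intrinsic compound fluorescence read with 400 nm excitation, at least 10000 cells per sample.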

[17] = test system: CCRF-CEM; test: Antiproliferative activity against human CCRF-CEM cells after 48 hrs by MTT assay; format: functional, cell-based; procedure, shortened: as §3
[18] = test system: A549; test: Induction of apoptosis in human A549 cells assessed as early apoptotic cells at 10 uM after 36 hrs by Annexin V-FITC/propidium iodide staining based FACS analysis (reference value: 0.29%); format: functional; procedure, shortened: as §2
[19] = test system: A549; test: Induction of apoptosis in human A549 cells assessed as late apoptotic cells at 5 uM after 48 hrs by Annexin V-FITC/propidium iodide staining based FACS analysis (reference value: 0.62%); format: functional; procedure, shortened: as §2
[20] = test system: A549; test: Cell cycle arrest in human A549 cells assessed as accumulation at G2/M phase at 5 uM after 36 hrs by propidium iodide staining based flow cytometry (reference value: 7.62%); format: functional
[21] = test system: A549; test: Cell cycle arrest in human A549 cells assessed as accumulation at S phase at 1 uM after 36 hrs by propidium iodide staining based flow cytometry (reference value: 30.73%); format: functional
[22] = test system: A549; test: Induction of apoptosis in human A549 cells assessed as early apoptotic cells at 10 uM after 48 hrs by Annexin V-FITC/propidium iodide staining based FACS analysis (reference value: 0.94%); format: functional; procedure, shortened: as §2
[23] = test system: A549; test: Cell cycle arrest in human A549 cells assessed as accumulation at G2/M phase after 36 hrs by propidium iodide staining based flow cytometry; format: functional
[24] = test system: A549; test: Antiproliferative activity against human A549 cells after 48 hrs by MTT assay; format: functional, cell-based; settings: A549, 48 h; procedure, shortened: as §3
[25] = test system: Calf thymus DNA; test: Binding affinity to calf thymus DNA assessed as bathochromic shift at 10 uM after 5 mins by UV-vis spectrophotometry; format: nucleic-acid assay; settings: Bos taurus; procedure, shortened: as §4
[26] = test system: A549; test: Cell cycle arrest in human A549 cells assessed as accumulation at G0/G1 phase at 1 uM after 36 hrs by propidium iodide staining based flow cytometry (reference value: 61.65%); format: functional
[27] = test system: A549; test: Induction of apoptosis in human A549 cells assessed as late apoptotic cells at 10 uM after 36 hrs by Annexin V-FITC/propidium iodide staining based FACS analysis (reference value: 0.29%); format: functional; procedure, shortened: as §2

For `COc1ccc(CNc2c3ccc(Cl)cc3nc3ccc(OC)cc23)cc1`, the Activity [1] was 52.3%, the Activity [2] was “Active” and the Activity [3] was “Active”. The Activity [4] was 10.47%, the Activity [5] was 82.46% and the Activity [6] was “Active”. The IC50 [7] was 6.32 µM, the Activity [8] was “Active” and the IC50 [9] was 6.95 µM. It also gave an Activity [10] of 60%, an Activity [11] of 30.4% and an Activity [12] of 61.48%. The Kb [13] was 1.68 ×10⁵ /M, the Activity [14] was 2.14% and the Activity [15] was 62.04%. The Drug uptake [16] was “Active”, the IC50 [17] was 2.54 µM and the Activity [18] was 3.24%. The Activity [19] was 21.23%, the Activity [20] was 16.52% and the Activity [21] was 29.55%. For the same compound, the Activity [22] was 8.8%, the Activity [23] was “Dose-dependent effect” and the IC50 [24] was 0.61 µM. The Activity [25] was 10 nm, the Activity [26] was 60.83% and the Activity [27] was 88.13%.
